According to ChEMBL document CHEMBL4043092, “Neuroprotective and Antineuroinflammatory Effects of Hydroxyl-Functionalized Stilbenes and 2-Arylbenzo[b]furans” (J Med Chem, 2017):
Active and inactive are the calls of the source. The rule behind the calls is not given here.

Tests used:
[1] = Anti-inflammatory activity in Sprague-Dawley rat primary mixed glial cells assessed as inhibition of LPS-induced NO production at 50 uM pretreated for 2 hrs followed by LPS addition measured after 48 hrs by Griess assay (reference value: 100%); assay type: functional, Primary glial cell; set-up: scale not given: the % may be the effect or the level left
Cortical neurone [2] = experiment: Neuroprotective activity against fibril amyloid beta (25 to 35)-induced cell death in Sprague-Dawley rat 5 day old neonatal primary cortical neurons assessed as cell death at maximum non toxic concentration pretreated for 2 hrs followed by 10 uM fibril amyloid beta (25 to 35) addition measured after 48 hrs by MTT assay (reference value: 39.20 +/- 0.88%); assay type: functional
Summary of the method: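 Rat cortical neurons from pups, papain-dissociated, cytosine arabinoside (5 μM, 1 day) to remove non-neuronal cells, used at DIV5. Vehicle 0.1% DMSO or compound pretreatment before fAβ25–35 (aged 1 week at 37 °C). Viability by MTT reduction: 0.5 mg/mL for 1 h, formazan dissolved in DMSO, OD600. Mean ± SD of three independent experiments.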

Cortical neurone [3] = experiment: Neuroprotective activity against glutamate-induced cell death in Sprague-Dawley rat 10 days old neonatal primary cortical neurons assessed as cell death at maximum non toxic concentration pretreated for 2 hrs followed by 30 uM glutamate addition measured after 24 hrs by MTT assay (reference value: 41.22 +/- 3.40%); assay type: functional
Cortical neurone [4] = experiment: (§1) Neuroprotective activity against glutamate-induced cell death in Sprague-Dawley rat 10 days old neonatal primary cortical neurons assessed as increase in cell viability pretreated for 2 hrs followed by 30 uM glutamate addition measured after 24 hrs by MTT assay; assay type: functional, cell-based
Summary of the method: (§2)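 Cortical neurons pretreated 2 h with vehicle (0.1% DMSO) or compound at maximum nontoxic concentration. Then exposed at DIV5 to fibrillar Aβ25–35 (10 μM, 48 h) or at DIV10 to glutamate (30 μM, 24 h). MTT 0.5 mg/mL for 1 h, formazan dissolved in DMSO, OD read at 600 nm. Mean ± SD of three independent experiments.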

Cortical neurone [5] = experiment: (§3) Neuroprotective activity against fibril amyloid beta (25 to 35)-induced cell death in Sprague-Dawley rat 5 days old neonatal primary cortical neurons assessed as increase in cell viability pretreated for 2 hrs followed by 10 uM fibril amyloid beta (25 to 35) addition measured after 48 hrs by MTT assay; assay type: functional, cell-based; summary of the method: as §2
[6] = Anti-inflammatory activity in Sprague-Dawley rat primary mixed glial cells assessed as inhibition of LPS-induced NO production pretreated for 2 hrs followed by LPS addition measured after 48 hrs by Griess assay; assay type: functional, cell-based; settings: Glial cell
Summary of the method: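 Mixed cortical glia kept 3 days in DMEM/F12 with 10% FBS, medium changed, 4 more days, then 9 days in Neurobasal/B27 (16 days total). Cultures activated 2 days after medium refresh with 100 ng/mL LPS for 48 h, with compound at maximum nontoxic concentration. Medium nitrite read by Griess reagent at 540 nm against NaNO2 standard. Mean ± SD, three independent experiments.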

[7] = Antioxidant activity assessed as ABTS radical cation scavenging activity by measuring trolox equivalents by spectrophotometric analysis; assay type: functional
Mus musculus [8] = experiment: Antialzheimer activity in APPswe/PSEN1dE9 double transgenic C57BL/6J mouse model of Alzheimer's disease assessed as decrease in number of unshredded nestlets at 30 mg/kg/day administered via oral gavage over 60 days by nesting test
Cytochrome P450 3A4 = Cytochrome P450 3A4 (Homo sapiens, UniProt P08684); experiment: Inhibition of CYP3A4 in human liver microsomes; assay type: ADME
Cortical neurone [9] = experiment: as §1, with “neuron” for “neurons”, “viability at 50 uM” for “viability”, “calcein AM dye-based confocal laser scanning microscopic analysis” for “MTT assay”; assay type: functional
Summary of the method: (§4)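 Rat pup cortical neurons in Neurobasal/B27, given 5 μM cytosine arabinoside for 1 day. Used at DIV5 for Aβ25–35 fibrils (aged 1 week at 37 °C; 10 μM, 48 h) or DIV10 for glutamate (30 μM, 24 h), after 2 h with 50 μM compound or 0.1% DMSO. Cells loaded with 1 μM calcein AM and ethidium homodimer-1 for 30 min at room temperature, imaged by confocal microscopy. Live-cell count and integrated density expressed relative to vehicle. Mean ± SEM, n=3.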

Cortical neurone [10] = experiment: (§5) Neuroprotective activity against glutamate-induced cell death in Sprague-Dawley rat 10 days old neonatal primary cortical neuron assessed as inhibition of glutamate-induced decrease in MAP2 level at 50 uM pretreated for 2 hrs followed by 30 uM glutamate addition measured after 24 hrs by fluorescein isothiocyanate dye-based immunocytochemistry analysis; assay type: functional
Summary of the method: (§6)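 Cortical neurons at DIV5 (fibrillar Aβ25–35 10 μM, 48 h) or DIV10 (glutamate 30 μM, 24 h), after 2 h with 50 μM compound. Fixed in 4% paraformaldehyde, permeabilized with Triton X-100, blocked with donkey serum. Stained with anti-MAP2 and anti-tau (1:100, overnight at 4 °C), then FITC and RRX secondaries. Integrated density relative to vehicle. Mean ± SEM, n=3.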

Cortical neurone [11] = experiment: as §5, with “tau” for “MAP2”; assay type: functional; summary of the method: as §6
Cortical neurone [12] = experiment: as §5, with “fibril amyloid beta (25 to 35)-induced” for “glutamate-induced”, “5” for “10”, “tau protein” for “MAP2”, “10” for “30”, “fibril amyloid beta (25 to 35)” for “glutamate”, “48” for “24”; assay type: functional; summary of the method: as §6
Cortical neurone [13] = experiment: as §3, with “neuron” for “neurons”, “viability at 50 uM” for “viability”, “calcein AM dye-based confocal laser scanning microscopic analysis” for “MTT assay”; assay type: functional; summary of the method: as §4
Mus musculus [14] = experiment: Antialzheimer activity in APPswe/PSEN1dE9 double transgenic C57BL/6J mouse model of Alzheimer's disease assessed as increase in nesting score at 30 mg/kg/day administered via oral gavage over 60 days by nesting test; assay type: functional, organism-based
Summary of the method: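 Female APP/PS1 C57BL/6J mice, 5 months old, given compound by oral gavage at 30 mg/kg/day for 60 days. Wild-type siblings received vehicle. Two nestlets (about 5 g) placed in the cage 1 h before the dark cycle. Nest score and unshredded nestlet weight recorded. Mean ± SD per group.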

Chain of Cytochrome P450 3A4 (P08684 whole entry): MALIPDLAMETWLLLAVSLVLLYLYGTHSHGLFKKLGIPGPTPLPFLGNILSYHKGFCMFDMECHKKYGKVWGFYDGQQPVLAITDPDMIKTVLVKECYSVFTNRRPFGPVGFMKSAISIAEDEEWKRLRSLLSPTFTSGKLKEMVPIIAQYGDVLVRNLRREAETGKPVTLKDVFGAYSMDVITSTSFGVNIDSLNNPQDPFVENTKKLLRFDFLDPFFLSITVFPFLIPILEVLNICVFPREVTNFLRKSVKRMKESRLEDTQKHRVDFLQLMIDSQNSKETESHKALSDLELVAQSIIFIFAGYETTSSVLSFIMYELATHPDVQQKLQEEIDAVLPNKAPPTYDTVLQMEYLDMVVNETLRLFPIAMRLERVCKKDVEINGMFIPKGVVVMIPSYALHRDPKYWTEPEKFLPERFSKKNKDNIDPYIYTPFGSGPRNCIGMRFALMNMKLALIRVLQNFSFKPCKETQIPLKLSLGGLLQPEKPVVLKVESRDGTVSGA

SMILES	Activity [1] [%]	Activity (Cortical neurone [2]) [%]	Activity (Cortical neurone [3]) [%]	other results
CCOC(=O)/C=C/c1ccc(OC)c(O)c1/C=C/c1cc(OC)c(OC)c(OC)c1	114.19	42.53	43.06	–
COc1ccc(/C=C/c2cc(C=O)cc(OC)c2O)cc1OC	27.99	48.16	37.02	EC50 (Cortical neurone [4]): > 50 µM; EC50 (Cortical neurone [5]): > 50 µM; EC50 [6]: 43 µM
CCOC(=O)/C=C/c1ccc(OC)c(O)c1/C=C/c1ccc2c(c1)OCO2	70.98	38.17	49.21	EC50 (Cortical neurone [4]): > 50 µM; EC50 (Cortical neurone [5]): > 50 µM; EC50 [6]: 67 µM
CCOC(=O)/C=C/c1cccc(/C=C/c2cc(O)c(O)c(O)c2)c1	26.02	41.19	42.05	EC50 (Cortical neurone [4]): > 50 µM; EC50 (Cortical neurone [5]): > 50 µM; EC50 [6]: 48.9 µM
COc1ccc(Br)c2cc(-c3ccc4c(c3)OCO4)oc12	202.71	43.98	46.84	–
COc1cc(Br)c(/C=C/c2cc(Br)cc(OC)c2O)cc1OC	94.57	38.78	41.17	–
Oc1cc(-c2cc3cc(Br)cc(O)c3o2)cc(O)c1O	106.67	45.8	43.67	–
COC(=O)/C=C/c1ccc(O)c2c1C=Cc1cc(O)c(O)cc1O2	99.63	40.12	20.38	EC50 (Cortical neurone [4]): > 50 µM; Activity [7]: 1.48 mMequiv
CCOC(=O)/C=C/c1cc(/C=C/c2ccc3c(c2)OCO3)c(O)c(OC)c1	139.87	39.08	41.26	–
CCOC(=O)/C=C/c1ccc(OC)c(O)c1/C=C/c1ccc(OC)c(OC)c1	106.26	38.07	44.3	–
CCOC(=O)/C=C/c1cc2c(cc1/C=C/c1cc(OC)c(OC)c(OC)c1)OCO2	127.76	41.76	43.95	–
COc1ccc(/C=C/c2ccc3c(c2)OCO3)cc1O	81.35	43.51	30.94	–
CCOC(=O)/C=C/c1cc(O)c(O)cc1-c1cc2cccc(O)c2o1	38.13	31.58	43.5	EC50 (Cortical neurone [4]): > 50 µM; EC50 (Cortical neurone [5]): > 50 µM; Activity [7]: 0.2 mMequiv; EC50 [6]: 82.5 µM
CCOC(=O)/C=C/c1c(/C=C/c2ccc(OC)cc2)cc(OC)c(OC)c1OC	59.11	36.93	41.07	–
CCOC(=O)/C=C/c1ccc(/C=C/c2cc(OC)c(OC)c(OC)c2)cc1	91.44	44.43	44.56	–
COc1ccc(/C=C/c2cc(Br)cc(OC)c2O)cc1OC	88.34	41.5	42.09	–
COc1cccc(/C=C/c2ccc3c(c2)OCO3)c1O	101	46.98	38.42	–

SMILES	Activity [1] [%]	Activity (Cortical neurone [2]) [%]	Activity (Cortical neurone [3]) [%]	other results
CCOC(=O)/C=C/c1cc(O)c(O)cc1-c1cc2ccccc2o1	49.61	25.45	21	EC50 (Cortical neurone [4]): 46.1 µM; EC50 (Cortical neurone [5]): > 50 µM; Activity (Mus musculus [8]): Active; IC50 (Cytochrome P450 3A4): 11.2 µM; Activity (Cortical neurone [9]): Active; inhibition (Cortical neurone [10]): Active; Activity [7]: 0.01 mMequiv; inhibition (Cortical neurone [11]): Active; inhibition (Cortical neurone [12]): inactive; Activity (Cortical neurone [13]): Active; Activity (Mus musculus [14]): Active; EC50 [6]: > 100 µM
CCOC(=O)/C=C/c1cc2c(cc1/C=C/c1cccc(OC)c1O)OCO2	75.33	41.57	41.64	–
O=C(O)/C=C/c1ccc(O)c2c1C=Cc1cc(O)c(O)cc1O2 [TOURNEFOLIC ACID B]	98.77	24.66	42.43	EC50 (Cortical neurone [5]): 35.7 µM; Activity [7]: 1.27 mMequiv
COc1cc(/C=C/c2ccccc2O)c(Br)c(OC)c1OC	105.48	37.67	47.1	–
Oc1ccc(-c2cc3cc(Br)cc(O)c3o2)cc1	101.84	30.1	33.02	–
CCOC(=O)/C=C/c1cc(O)c2oc(-c3cc(O)c(O)c(O)c3)cc2c1	40.35	21.18	24.48	EC50 (Cortical neurone [4]): 33 µM; EC50 (Cortical neurone [5]): 53 µM; Activity (Mus musculus [8]): Active; IC50 (Cytochrome P450 3A4): 21.7 µM; Activity (Cortical neurone [9]): Active; inhibition (Cortical neurone [10]): Active; Activity [7]: 0.94 mMequiv; inhibition (Cortical neurone [11]): Active; inhibition (Cortical neurone [12]): inactive; Activity (Cortical neurone [13]): Active; Activity (Mus musculus [14]): Active; EC50 [6]: 56.6 µM
CCOC(=O)/C=C/c1cc2c(cc1/C=C/c1ccc(OC)cc1)OCO2	74.88	41.62	37.28	–
CCOC(=O)/C=C/c1cc(OC)c(OC)cc1/C=C/c1ccccc1O	73.27	36.56	43.3	–
COc1cc(Br)cc(/C=C/c2ccc3c(c2)OCO3)c1O	48.79	45.74	45.69	EC50 (Cortical neurone [4]): > 20 µM; EC50 (Cortical neurone [5]): > 10 µM; EC50 [6]: 84.8 µM
Oc1cc(-c2cc3ccccc3o2)c(Br)c(O)c1O	24.92	42.34	41.89	EC50 (Cortical neurone [4]): > 20 µM; EC50 (Cortical neurone [5]): > 20 µM; Activity [7]: 0.97 mMequiv; EC50 [6]: 39.2 µM
CCOC(=O)/C=C/c1cc(OC)c(OC)cc1/C=C/c1cccc(OC)c1O	89.35	41.24	42.73	–
CCOC(=O)/C=C/c1cccc(/C=C/c2cc(OC)c(OC)c(OC)c2)c1	75.6	35.98	43.29	–
CCOC(=O)/C=C/c1cc(OC)c(OC)cc1/C=C/c1cc(OC)c(OC)c(OC)c1	123.48	41.59	39.47	–
COc1cccc(/C=C/c2ccc3c(c2)OCO3)c1OC	95.92	38.18	44.02	–
COc1cc(Br)c(/C=C/c2cccc(OC)c2O)cc1OC	102.71	39.67	42.89	–
COc1cc(/C=C/c2ccc3c(c2)OCO3)cc(OC)c1OC	83.73	45.46	36.43	–
